Legend:
Type in all cases: functional
[1] = test system: P19; assay: Percent aggregation of mouse embryonal carcinoma (P19) cells 10e-6 M concentration in culture medium
How it was run: (§1)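 P19 mouse embryonal carcinoma cells grown in α-MEM with 7.5% calf serum, 2.5% fetal calf serum and gentamycin at 37 °C, 5% CO2. Cells trypsinized, replated at 2×10^5 cells/mL, dosed from DMSO stock at 10⁻⁶ M final, redosed with fresh medium after 2 days, diluted 3 days later and counted 2 days after that. Read-out is percent of aggregates with neural outgrowth. Run in triplicate.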

[2] = test system: HL-60; assay: Percent differentiation of human promyelocytic leukemia (HL60) cells at 10e -6M concentration in culture medium
How it was run: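 HL60 cells in RPMI-1640 with 10% FBS, 2 mM L-glutamine and gentamycin were exposed for 4 days to compound at 10⁻⁶ M final, diluted from a DMSO stock, at 1×10^5 cells/mL. Differentiation was scored by NBT reduction: 30 min at 37 °C with 0.2% NBT plus 200 ng/mL PMA. At least 200 cells were counted by light microscopy, blue cells scored as differentiated.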

[3] = test system: P19; assay: percent aggregation of mouse embryonal carcinoma (P19) cells 10e -6M concentration in culture medium; how it was run: as §1

Compound | Aggregates [1] | Differentiation [2] | Aggregation [3]
CC1(C)CCC(C)(C)c2nc(C(=O)Nc3cccc(C(=O)O)c3)cnc21 | 1% | 2% | 
CC1(C)CC(C)(C)c2nc(C(=O)Nc3ccc(C(=O)O)c(Cl)c3)cnc21 | 60% | 67% | 
CC1(C)CC(C)(C)c2nc(C(=O)Nc3cccc(C(=O)O)c3)cnc21 | 0% | 0% | 
COc1cc(C(=O)O)ccc1NC(=O)c1cnc2c(n1)C(C)(C)CC2(C)C | 0% | 6% | 
CC1(C)CC(C)(C)c2nc(C(=O)Nc3ccc(C(=O)O)cc3)cnc21 | 67% | 46% | 
COc1cc(C(=O)O)ccc1NC(=O)/C=C(C)/C=C/C1=C(C)CCCC1(C)C | 2% | 9% | 
COC(=O)c1ccc(NC(=O)c2cnc3c(n2)C(C)(C)CC3(C)C)cc1Cl | 50% | 69% | 
CC1=C(/C=C/C(C)=C/C(=O)N(C)c2ccc(C(=O)O)cc2)C(C)(C)CCC1 | 1% | 4% | 
CC1=C(/C=C/C(C)=C/C(=O)Nc2ccc(C(=O)O)cc2)C(C)(C)CCC1 | 68% | 79% | 
COC(=O)c1ccc(N(C)C(=O)c2cnc3c(n2)C(C)(C)CC3(C)C)cc1 | 0% | 7% | 
CN(C(=O)c1cnc2c(n1)C(C)(C)CCC2(C)C)c1ccc(C(=O)O)cc1 | 0% | 15% | 
COC(=O)c1ccc(Cl)c(NC(=O)c2cnc3c(n2)C(C)(C)CCC3(C)C)c1 | 0% | 7% | 
COC(=O)c1ccc(NC(=O)c2cnc3c(n2)C(C)(C)CCC3(C)C)cc1Cl | 74% | 47% | 
COC(=O)c1cccc(NC(=O)c2cnc3c(n2)C(C)(C)CC3(C)C)c1 | 2% | 0% | 
COC(=O)c1ccc(Cl)c(NC(=O)c2cnc3c(n2)C(C)(C)CC3(C)C)c1 | 0% | 4% | 
COC(=O)c1cc(NC(=O)c2cnc3c(n2)C(C)(C)CC3(C)C)cc(C(=O)OC)c1 | 1% | 4% | 
COC(=O)c1ccc(OC)c(NC(=O)c2cnc3c(n2)C(C)(C)CCC3(C)C)c1 | 0% | 0% | 
COC(=O)c1cccc(NC(=O)c2cnc3c(n2)C(C)(C)CCC3(C)C)c1 | 0% | 6% | 
CC1(C)CCC(C)(C)c2nc(C(=O)Oc3ccc(C(=O)O)cc3)cnc21 |  | 47% | 0%
COc1ccc(C(=O)O)cc1NC(=O)c1cnc2c(n1)C(C)(C)CC2(C)C | 0% | 3% | 
COC(=O)c1ccc(NC(=O)c2cnc3c(n2)C(C)(C)CCC3(C)C)cc1 | 75% | 76% | 
COC(=O)c1ccc(NC(=O)c2cnc3c(n2)C(C)(C)CC3(C)C)cc1 | 52% | 43% | 
CC1(C)CC(C)(C)c2nc(C(=O)Nc3cc(C(=O)O)cc(C(=O)O)c3)cnc21 | 2% | 2% | 
COc1cc(C(=O)O)ccc1NC(=O)c1cnc2c(n1)C(C)(C)CCC2(C)C | 0% | 30% | 
COC(=O)c1cc(NC(=O)c2cnc3c(n2)C(C)(C)CCC3(C)C)cc(C(=O)OC)c1 | 0% | 2% | 
COC(=O)c1ccc(NC(=O)c2cnc3c(n2)C(C)(C)CC3(C)C)c(OC)c1 | 0% | 13% | 
COC(=O)c1ccc(OC)c(NC(=O)c2cnc3c(n2)C(C)(C)CC3(C)C)c1 | 0% | 1% | 
CC1(C)CCC(C)(C)c2nc(C(=O)Nc3ccc(C(=O)O)cc3)cnc21 | 70% | 73% | 
CC1(C)CC(C)(C)c2nc(C(=O)Nc3cc(C(=O)O)ccc3Cl)cnc21 | 2% | 20% | 
CC1=C(/C=C/C(C)=C/C=C/C(C)=C/C(=O)O)C(C)(C)CCC1 [TRETINOIN] |  | 91% | 86%

Source: ChEMBL document CHEMBL1131054, “Synthesis and structure-activity relationships of 2-pyrazinylcarboxamidobenzoates and beta-ionylideneacetamidobenzoates with retinoidal activity” (1998)
